High-throughput results from PubChem.
Compounds with a hit are over-represented: about 3.9% of the library has one in this group of screens.
UPR XBP1 act: adaptive UPR (XBP1) activation. CHO-XBP1 luciferase reporter, IRE1-XBP1 UPR activation, luminescence; percent of tunicamycin response, DMSO as zero. activation, % at 20 µM. hit rate 0.33% among 330,000. AID 463104;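 active means versus positive control, 20 µM dose yields 30% or more activation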;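 further: 100% = tunicamycin at 10 µg/mL and 0% = DMSO only wells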
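Material: CHO-XBP1 cells stably carrying IRE1-XBP1-driven luciferase reporter | Medium: F12 with 10% serum | Compound dosing: 20 µM single concentration, DMSO 1% | Incubation: Overnight seeding at 37 °C, 6 h compound treatment at 37 °C | Detection: Steady-Glo luminescence read | Read-out basis: % activation of reporter signal versus tunicamycin and DMSO controls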
CHOP UPR activ: activators of apoptotic arm of unfolded protein response (CHOP) | activation, % at 10 µM | hit rate 0.34% among 330,000 | CHO-CHOP luciferase reporter, UPR activation, luminescence; percent of tunicamycin response over DMSO baseline;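 active means at 10 µM dose, activation of 40% or more, normalized to positive control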;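 further: 100% = tunicamycin at 10 µg/mL and 0% = DMSO alone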
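Dosing – one dose, 10 µM in 0.5% DMSO · System – CHO-CHOP cells, stable luciferase reporter of PERK-eIF2a-CHOP signalling · Input – 500 cells/well · Control set – tunicamycin 10 µg/mL final as positive, DMSO-only wells as negative · Timing – 6 h compound treatment, 37 °C · Measure – % activation vs tunicamycin · Technique – luminescence read with Steady-Glo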
697 NFkB inh: lowers PMA/ionomycin-induced NF-kB signal in 697 B cells; AID 435022; hit rate 0.33% among 330,000; 697 B-cell NF-kB luciferase reporter, 16 h; inhibition, % at 4 µM; in the data active means inhibition above about 35%
CHOP inh: CHOP inhibition in unfolded protein response | CHO-K1 CHOP-promoter luciferase, tunicamycin-induced, 15-18 h | hit rate 3.8% among 220,000 | inhibition, % at 10 µM;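 active means compounds that reduced the stress-induced luciferase reporter signal by more than about 70% of percent inhibition, limit read from the data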;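 further: 0% = tunicamycin plus vehicle and 100% = wells without tunicamycin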
Gli-Sufu block: blocks Gli-Sufu signaling in a luciferase reporter | AID 588413 | hit rate 0.74% among 340,000 | inhibition, % at 5 µM | Sufu-KO-LIGHT fibroblasts, Gli luciferase reporter luminescence;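 active means inhibition above about 55%, limit read from the data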;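 further: 0% = DMSO-treated cells and 100% = wells with medium but no cells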
Jurkat NFkB inh: lowers PMA/ionomycin-induced NF-kB signal in Jurkat cells | AID 435003 | PMA/ionomycin-induced NF-kB luciferase reporter, luminescence | inhibition, % at 4 µM | hit rate 0.53% among 330,000; in the data active means inhibition above about 50%
Active calls of the source: *; x = no result given.

SMILES	UPR XBP1 act	CHOP UPR activ	697 NFkB inh	CHOP inh	Gli-Sufu block	Jurkat NFkB inh
CCc1ccc(S(=O)(=O)Nc2cc3c(cc2C)n(C)c(=O)n3C)cc1	-7.2	5.4	-36.8	x	65.2*	45.5
O=C(Nc1ccsc1C(=O)NC1CC1)c1ccccc1	1.8	2.2	-1.5	19.3	2.2	4.4
COc1ccc(OCCC(=O)Nc2ccccc2)cc1	2.9	0.3	-34.4	x	11.4	-21.1
Cc1ccc(NS(=O)(=O)c2ccc(N3CCN(c4ccc(O)cc4)CC3)c([N+](=O)[O-])c2)c(C)c1	0.6	0.5	-34.0	73.3*	28.6	6.0
COc1ccc(CC2(CO)CCN(S(=O)(=O)c3cccc4cccnc34)CC2)cc1	1.8	3.0	3.8	x	2.7	1.4
CC(NC(=O)C1CCN(C(=O)c2cccs2)CC1)c1ccc(S(N)(=O)=O)cc1 (centres undefined)	-1.4	-1.5	17.3	x	-1.8	-0.5
Cc1ccccc1-c1nc(CS(=O)(=O)CC(=O)NCc2ccco2)c(C)o1	0.2	-2.2	1.8	x	-10.2	-3.5
O=c1[nH]c(CN2CCN(Cc3ccc4c(c3)OCO4)CC2)nc2ccccc12	0.7	0.5	7.5	6.6	6.4	-0.4
CCOC(=O)C1=CN(Cc2ccco2)S(=O)(=O)N(CC)C1c1ccc(F)c(Cl)c1 (centres undefined)	-1.7	0.9	-5.0	x	10.3	x
N#CCCSc1ccccc1NC(=O)c1cc(=O)c2ccccc2o1	-3.4	0.0	-24.9	x	2.0	3.8
O=C(CCCN1C(=O)c2ccccc2C1=O)Nc1c(C(=O)C2CC2)oc2ccccc12	3.5	-0.8	2.6	10.3	-10.2	5.0
O=C(Nc1cc2c3c(c1)CC(=O)N3CCC2)C1CC1	3.1	-0.6	7.2	x	0.3	-9.5
Cc1nc(N2CCCCC2C)c2c(C)c(C(=O)Nc3cccc(C(F)(F)F)c3)sc2n1 (centres undefined)	4.2	1.1	1.9	79.6*	6.6	-2.4
COc1ccc(S(=O)(=O)Nc2ccccc2C(=O)N2CCOCC2)cc1C	-4.0	1.0	-22.5	x	-26.5	-15.0
O=C(Nc1ccc(Cl)cc1)Nc1ccccc1C(=O)O	-4.9	-3.2	-177.5	-17.6	-13.4	-11.5
COc1cccc(NS(=O)(=O)c2cc(C)sc2C)c1	-2.1	3.1	-21.2	75.5*	21.8	-5.1
COc1cc(/C=N\Nc2nc3ccccc3[nH]2)cc(OC)c1OC	-0.6	-0.3	-6.5	6.3	-5.2	18.3
CCC(CC)NC(=O)CON=C1c2ccccc2-c2ccccc21	-2.0	0.4	-0.7	71.8*	8.8	15.8
CCN(CC)c1ccc(C(=C2C=CC(=[N+](CC)CC)C=C2)c2ccccc2)cc1	x	x	x	x	92.3*	x
O=C(NCc1cccnc1)c1ccc(COc2ccc(Cl)cc2)cc1	4.5	9.3	-33.5	71.0*	23.6	9.2
Cc1ccc2nc(SCC(=O)N3CCCCC3)nc(=O)n2c1	1.5	1.8	-0.2	x	-1.2	-21.6
COc1ccc(OCC(=O)Nc2cccc(-c3nc4ccccc4o3)c2)cc1	0.1	2.1	-9.8	74.8*	-106.1	-29.3
N#C/C(=C(/O)COC(=O)CSc1ccc2ccccc2c1)c1nc2ccccc2[nH]1	0.9	-1.0	-21.6	92.1*	3.4	30.3
NC(=S)n1[nH]c(-c2ccc([N+](=O)[O-])cc2)c(N=Nc2cccc(Cl)c2)c1=O	-4.2	0.2	7.6	83.0*	61.6*	3.8
COc1ccc(-c2[nH]n(-c3ccc([N+](=O)[O-])cc3)c(=O)c2C=NCc2ccncc2)cc1	1.6	1.7	10.8	84.8*	9.1	0.5
SMILES	UPR XBP1 act	CHOP UPR activ	697 NFkB inh	CHOP inh	Gli-Sufu block	Jurkat NFkB inh
Oc1ccc2ccccc2c1N=Nc1ccccc1F	-1.4	3.7	-33.1	-1.9	11.1	-8.4
Cc1cccc(-c2noc(CN(C(=O)c3ccc(Br)o3)C(C)C)n2)c1	1.4	1.0	-0.5	87.8*	-6.3	-13.7
CC(=O)OCCNc1cc(Sc2nc3ccccc3[nH]2)c2nonc2c1[N+](=O)[O-]	x	x	x	107.3*	-9.3	x
CSc1nsc(N/N=C/c2ccc3c(c2)OCO3)c1C#N	3.8	6.7	-221.8	76.5*	-126.3	-107.9
S=C(NCc1ccco1)N1CCN(Cc2ccc(Cl)cc2Cl)CC1	-4.7	-3.4	4.2	74.1*	-32.1	-4.0
Cc1ccc(NCCN(C)C)c2c(=O)c3cc(O)ccc3sc12	x	x	x	x	66.2*	x
CC(C)(C)CC(C)(C)NC(=S)NC1CCN(Cc2ccccc2)CC1	3.1	0.5	-14.4	71.2*	3.0	13.2
COc1cc(C(c2c(C)[nH][nH]c2=O)c2c(C)[nH][nH]c2=O)ccc1OCc1ccc([N+](=O)[O-])cc1	2.6	5.8	7.9	-38.1	-16.2	-96.7
O=c1c2c3nc4ccccc4nc3n(Cc3ccccc3)c2ncn1Cc1ccco1	x	x	x	73.7*	-5.4	x
Cc1cc(C(c2cc(C)c(N)c(C)c2)c2ccco2)cc(C)c1N	-4.2	-0.2	13.0	x	-3.6	19.7
CC1(C)C(=O)Nc2ccccc2N1C(=O)COC(=O)CNS(=O)(=O)c1ccc(F)c(F)c1F	-0.5	0.4	16.4	x	-18.1	16.1
Cn1c(SCC(=O)Nc2cccc(Br)c2)nnc1-c1cc2ccccc2o1	-2.9	0.4	7.4	91.0*	-2.4	-7.2
CN1CCN(CC(=O)Nc2nc3c(s2)CCCC3)CC1	-1.5	-0.6	-7.3	-11.3	5.3	-10.9
COc1ccc(/C=C/C(=O)Nc2cc(C(F)(F)F)ccc2Cl)cc1	-0.4	-1.2	21.7	73.6*	6.2	9.6
COc1ccc2c(c1OC)C(=O)N1C2SC(C)(C)[C@H]1C(=O)NCC(C)C (some centres undefined)	1.3	0.5	13.3	x	-2.5	10.4
O=C(Nc1ccc(Cl)c(S(=O)(=O)N2CCCCC2)c1)c1cccnc1	-3.8	-2.1	-5.9	x	-1.3	0.2
COc1ccc(NS(=O)(=O)c2ccc(C(=O)N(C)Cc3ccc(C)o3)cc2)cc1	-1.1	-1.2	-10.2	x	1.4	-25.5
CSCC[C@H](NC(=O)OC(C)(C)C)c1nnc(SCC(=O)Nc2c(C)cccc2C)o1	-3.2	-1.8	6.0	16.2	-2.7	-1.8
On1ccccc1=S	x	x	x	x	73.7*	x
O/N=C/c1ccc(-c2cc(Cl)ccc2Cl)o1	-3.0	-3.6	16.7	95.6*	-9.6	7.5
CC1CCC2C(C1)c1sc(=O)[nH]c1SC2(C)C (centres undefined)	-0.3	1.3	-11.1	82.6*	11.7	2.2
O=C(O)c1ccc(S(=O)(=O)c2ccc3c(c2)C(=O)N(c2ccc(Br)cc2)C3=O)cc1	-2.0	0.2	10.2	x	-19.4	11.0
COc1ccc(NC(=O)c2cc3ccc(O)cc3o/c2=N\O)cc1	-1.3	5.6	-136.9	x	-53.5	-89.1
C=CCN1C(=O)/C(=C/c2ccc(N(C)C)cc2)S/C1=N\c1nnc(CC)s1	x	x	x	104.4*	x	x
CCOc1ccc(NC(=O)C2CCCN(S(=O)(=O)c3cccc4nsnc34)C2)cc1 (centres undefined)	-4.2	-1.3	11.6	73.7*	2.6	-3.3
CC1(C)Cc2c(ccc3ccccc23)/C(=C/C#N)N1	3.3	-2.5	4.3	71.4*	-2.2	-9.3
